Experimental data reported in paper PMC8025739 (Journal of medicinal chemistry, 2019).

Assays:
[1] = Metabolic stability in swine intestinal; format: in vitro ADME; conditions: swine intestinal (jejunum) homogenate, 20 μm, 37 °C, 1 h (Figure 1B)
[2] = In vitro plasma stability, human plasma; format: in vitro ADME; conditions: prodrug 20 μm, 37 °C
[3] = Pharmacokinetics in EL4 tumor-bearing CES1-/- mice; format: in vivo, C57BL/6 CES1−/− mice
How it was run: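 EL4 cells (1 × 10^6 in PBS) were implanted SC in the flank of male and female C57BL/6 CES1−/− mice (6–8 weeks). At about 400 mm3 tumour volume, a single 3.2 mg/kg SC dose was given in ethanol/Tween 80/saline (5:10:85). Plasma, jejunum and tumour were sampled at set times, n = 3 per time point. Analysis was LC–MS/MS with noncompartmental parameters, mean ± SEM.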

[4] = In vitro plasma stability, swine plasma; format: in vitro ADME; conditions: prodrug 20 μm, 37 °C
[5] = Metabolic stability in swine liver homogenate; format: in vitro ADME; conditions: 20 μm, 37 °C, 1 h (Figure 1A)
[6] = In vitro plasma stability, mouse plasma; format: in vitro ADME; conditions: prodrug 20 μm, 37 °C
[7] = Negative control incubation without enzymes; format: physicochemical; conditions: no enzyme, pH 6 buffer, 37 °C, 3 h
[8] = test system: P493B lymphoma cells; test: Human tumor cell-to-plasma partitioning, P493B cells in human plasma; format: cell-based; conditions: human plasma with P493B cells, 0.25-2 h (Figure 3A)
How it was run: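 P493B lymphoma cells were grown in RPMI 1640 with L-glutamine, 10% FBS and 1% antibiotic/antimycotic at 37 °C and 5% CO2. Pelleted cells were resuspended in human plasma at 10 million cells/mL and preincubated 5 min at 37 °C. Test compound was incubated at 37 °C for 1 h, or for 0.25, 0.5, 1 and 2 h. Plasma and washed pellets were analysed for intact prodrug and DON by LC–MS/MS, with DON dabsyl-derivatised.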

% remaining at 1 h in swine intestinal homogenate [1] | SMILES | Plasma Stability (%Remaining at 1 h) Human [2] | Plasma Stability (%Remaining at 1 h) Swine [4] | further results
instability | CC(=O)NCCCC[C@H](NC(=O)[C@@H]1Cc2ccccc2CN1)C(=O)N[C@@H](CCC(=O)C=[N+]=[N-])C(=O)OC(C)C [Compound 12, Isopropyl 2-(6-Acetamido-2-(1,2,3,4-tetrahydroisoquinoline-3-carboxamido)hexanamido)-6-diazo-5-oxohexanoate] |  |  | 
 | CC(=O)NCCCC[C@H](NC(=O)C12CC3CC(CC(C3)C1)C2)C(=O)N[C@@H](CCC(=O)C=[N+]=[N-])C(=O)OC(C)C [Compound 6, isopropyl 2-(6-acetamido-2-(adamantane-1-carboxamido)hexanamido)-6-diazo-5-oxohexanoate] | complete stability | complete stability | intact prodrug measured in tumor ([3]; EL4 tumor, SC 3.2 mg/kg): minimal; DON AUC in tumor after dosing of 6 ([3]; EL4 tumor, SC 3.2 mg/kg (1 mg/kg DON equivalent), AUC0–t): 5.1 nmol·h/g; DON AUC in jejunum (GI tissues) after dosing of 6 ([3]; jejunum, SC 3.2 mg/kg (1 mg/kg DON equivalent), AUC0–t): 0.45 nmol·h/g; intact prodrug levels in jejunum ([3]; jejunum, SC 3.2 mg/kg, below the limit of quantification): < 0.001 nmol/mL; % remaining at 1 h in swine liver homogenate [5]: 100%; Plasma Stability (%Remaining at 1 h) Mouse [6]: instability; chemical stability in negative control without enzymes [7]: chemically stable; stability of intact prodrug in human plasma, time course [8]: stable over the 2 h incubation period
unstable | CCCCCCCCCCCCCCCC(=O)N[C@@H](CCCCNC(C)=O)C(=O)N[C@@H](CCC(=O)C=[N+]=[N-])C(=O)OC(C)C [Compound 4, Isopropyl 2-(6-Acetamido-2-palmitamidohexanamido)-6-diazo-5-oxohexanoate] |  |  | 
instability | CC(=O)NCCCC[C@H](NC(=O)OCC1c2ccccc2-c2ccccc21)C(=O)N[C@@H](CCC(=O)C=[N+]=[N-])C(=O)OC(C)C [Compound 3, Isopropyl 2-(2-((((9H-Fluoren-9-yl)methoxy)carbonyl)-amino)-6-acetamidohexanamido)-6-diazo-5-oxohexanoate] |  |  | 

SMILES | % remaining at 1 h in swine intestinal homogenate [1] | Plasma Stability (%Remaining at 1 h) Human [2] | Plasma Stability (%Remaining at 1 h) Swine [4] | further results
CC(=O)NCCCC[C@H](NC(=O)[C@H](Cc1c[nH]c2ccccc12)NC(=O)C(C)(C)C)C(=O)N[C@@H](CCC(=O)C=[N+]=[N-])C(=O)OC(C)C [Compound 11, Isopropyl 2-(2-(3-(1H-Indol-3-yl)-2-pivalamidopropanamido)-6-acetamidohexanamido)-6-diazo-5-oxohexanoate] | instability |  |  | 
CC(=O)NCCCC[C@H](NC(=O)[C@@H](N)Cc1c[nH]c2ccccc12)C(=O)N[C@@H](CCC(=O)C=[N+]=[N-])C(=O)OC(C)C [Compound 9, Isopropyl 2-(6-Acetamido-2-(2-amino-3-(1H-indol-3-yl)-propanamido)hexanamido)-6-diazo-5-oxohexanoate] | instability | unstable | unstable | 
